Reference: article PMC4367188 (ACS Chemical Neuroscience, 2015)
Entries after “also recorded” stand apart in the source; their conditions may differ.

Assays:
[1] = molecular target: Neuropeptide Y Y2 (Homo sapiens, UniProt P49146); experiment: Lead Profiling Screen radioligand binding
[2] = molecular target: Cannabinoid CB1 (Homo sapiens, UniProt P21554); experiment: Lead Profiling Screen radioligand binding
[3] = molecular target: Histamine, H3 (Homo sapiens, UniProt Q9Y5N1); experiment: Lead Profiling Screen radioligand binding
[4] = molecular target: P450 1A2 (Homo sapiens, UniProt P05177); experiment: cytochrome P450 inhibition; assay type: in vitro ADME
[5] = molecular target: ChAT (Mus musculus, UniProt Q03059); experiment: ChAT activity in mouse forebrain extracts; assay type: biochemical; conditions: concentrations well above the CHT Ki
ChAT, sequence (Q03059 whole entry): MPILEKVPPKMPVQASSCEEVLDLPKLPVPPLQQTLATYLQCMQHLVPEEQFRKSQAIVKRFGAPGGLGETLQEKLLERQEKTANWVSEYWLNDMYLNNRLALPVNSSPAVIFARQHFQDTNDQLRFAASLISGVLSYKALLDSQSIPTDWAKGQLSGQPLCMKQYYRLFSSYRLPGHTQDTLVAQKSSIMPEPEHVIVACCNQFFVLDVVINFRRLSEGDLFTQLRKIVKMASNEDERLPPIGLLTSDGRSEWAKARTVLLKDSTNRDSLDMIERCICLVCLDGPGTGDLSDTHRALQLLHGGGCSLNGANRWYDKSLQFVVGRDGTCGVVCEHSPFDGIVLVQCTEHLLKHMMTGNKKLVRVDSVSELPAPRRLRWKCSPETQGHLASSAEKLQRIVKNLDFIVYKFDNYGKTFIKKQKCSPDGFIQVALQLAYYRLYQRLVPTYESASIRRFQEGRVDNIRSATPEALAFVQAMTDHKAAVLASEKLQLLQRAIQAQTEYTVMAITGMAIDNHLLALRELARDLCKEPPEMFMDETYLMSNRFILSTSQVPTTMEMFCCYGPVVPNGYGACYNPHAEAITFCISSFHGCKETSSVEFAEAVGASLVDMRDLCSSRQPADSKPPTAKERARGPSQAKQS

[6] = molecular target: T1, hCHT (Homo sapiens, UniProt Q9GZV3); experiment: [3H]HC-3 binding to membranes from HEK hCHT cells; conditions: for [3H]HC-3 binding Bmax: relative to control
T1 sequence (Q9GZV3 1-580): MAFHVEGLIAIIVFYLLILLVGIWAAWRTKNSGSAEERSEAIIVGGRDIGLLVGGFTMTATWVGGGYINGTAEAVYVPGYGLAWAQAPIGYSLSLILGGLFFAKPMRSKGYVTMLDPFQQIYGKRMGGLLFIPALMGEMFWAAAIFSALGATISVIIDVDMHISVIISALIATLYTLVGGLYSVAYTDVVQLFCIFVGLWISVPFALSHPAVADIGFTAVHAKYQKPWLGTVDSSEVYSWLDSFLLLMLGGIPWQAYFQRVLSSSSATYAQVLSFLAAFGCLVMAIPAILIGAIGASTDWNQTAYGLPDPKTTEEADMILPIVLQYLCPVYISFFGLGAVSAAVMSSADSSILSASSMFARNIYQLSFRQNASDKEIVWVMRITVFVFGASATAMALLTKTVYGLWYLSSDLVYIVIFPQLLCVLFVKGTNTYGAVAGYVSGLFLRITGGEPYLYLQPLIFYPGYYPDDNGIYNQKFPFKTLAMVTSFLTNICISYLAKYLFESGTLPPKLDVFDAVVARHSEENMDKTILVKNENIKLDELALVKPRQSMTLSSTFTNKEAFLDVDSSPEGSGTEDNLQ

[7] = molecular target: P450 2C9 (Homo sapiens, UniProt P11712)
[8] = molecular target: Adenosine A2A (Homo sapiens, UniProt P29274); experiment: Lead Profiling Screen radioligand binding
Adenosine A2A, sequence (P29274 whole entry): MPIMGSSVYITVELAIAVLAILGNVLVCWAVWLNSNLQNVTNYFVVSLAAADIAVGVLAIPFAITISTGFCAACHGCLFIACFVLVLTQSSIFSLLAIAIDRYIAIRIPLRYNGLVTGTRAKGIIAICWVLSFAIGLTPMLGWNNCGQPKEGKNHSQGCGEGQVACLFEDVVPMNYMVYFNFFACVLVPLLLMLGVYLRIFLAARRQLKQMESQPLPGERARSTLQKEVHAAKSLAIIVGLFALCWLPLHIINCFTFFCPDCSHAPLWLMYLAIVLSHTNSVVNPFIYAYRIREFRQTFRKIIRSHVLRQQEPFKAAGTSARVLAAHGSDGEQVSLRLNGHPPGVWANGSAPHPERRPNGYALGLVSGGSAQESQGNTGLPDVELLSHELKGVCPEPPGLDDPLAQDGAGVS

[9] = molecular target: Melatonin MT1 (Homo sapiens, UniProt P48039); experiment: Lead Profiling Screen radioligand binding
[10] = molecular target: serotonin transporter (SERT) (Homo sapiens, UniProt P31645); experiment: [3H]5-HT uptake in HEK293 hSERT cells; assay type: cell-based; conditions: transfected HEK 293 cells
[11] = system: Glutamate, NMDA, Phancyclidine; experiment: Lead Profiling Screen radioligand binding; conditions: 10 μM ML352
[12] = molecular target: Neuropeptide Y Y1 (Homo sapiens, UniProt P25929); experiment: Lead Profiling Screen radioligand binding
[13] = molecular target: Adrenergic β1 (Homo sapiens, UniProt P08588); experiment: Lead Profiling Screen radioligand binding
[14] = molecular target: Nicotinic Acetylcholine α1, Bungarotoxin (Homo sapiens, UniProt P02708+P07510+Q07001); experiment: Lead Profiling Screen radioligand binding
[15] = system: Rolipram; experiment: Lead Profiling Screen radioligand binding; conditions: 10 μM ML352
[16] = molecular target: Sigma σ1 (Homo sapiens, UniProt Q99720); experiment: Lead Profiling Screen radioligand binding
Sigma σ1, sequence (Q99720 whole entry): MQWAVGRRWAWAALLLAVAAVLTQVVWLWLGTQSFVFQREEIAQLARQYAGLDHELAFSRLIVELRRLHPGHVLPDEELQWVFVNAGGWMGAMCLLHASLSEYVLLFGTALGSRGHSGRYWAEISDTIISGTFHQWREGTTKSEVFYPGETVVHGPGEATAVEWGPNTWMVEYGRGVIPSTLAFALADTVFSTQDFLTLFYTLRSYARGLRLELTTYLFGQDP

[17] = system: nontransfected HEK 293 cells; experiment: [3H]choline accumulation in nontransfected HEK 293 cells; assay type: cell-based, human; conditions: 5 μM ML352; data not shown
[18] = system: Thyroid Hormone; experiment: Lead Profiling Screen radioligand binding; conditions: 10 μM ML352
[19] = system: Imidazoline I2, Central; experiment: Lead Profiling Screen radioligand binding; conditions: 10 μM ML352
[20] = molecular target: SERT (Mus musculus, UniProt Q60857); experiment: serotonin uptake in mouse forebrain synaptosomes; assay type: biochemical; conditions: 5 μM ML352
Method in brief: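 Crude P2 synaptosomes from forebrains of male C57BL/6J mice (8–10 weeks), taken after decapitation under urethane. Incubated 10 min at 37 °C in Krebs bicarbonate buffer with 100 nM [3H]dopamine or [3H]serotonin ± test compound. Stopped on ice, rapidly filtered, counted by scintillation. Specific uptake defined with cocaine 1 μM (DAT) or citalopram 1 μM (SERT). Protein by BCA; n = 3.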

[21] = molecular target: Endothelin ETB (Homo sapiens, UniProt P24530); experiment: Lead Profiling Screen radioligand binding
[22] = molecular target: Glucocorticoid (Homo sapiens, UniProt P04150); experiment: Lead Profiling Screen radioligand binding
[23] = molecular target: Sertonin (5-Hydroxytrptamine) 5-HT2B (Homo sapiens, UniProt P41595); experiment: Lead Profiling Screen radioligand binding
Sertonin (5-Hydroxytrptamine) 5-HT2B, sequence (P41595 whole entry): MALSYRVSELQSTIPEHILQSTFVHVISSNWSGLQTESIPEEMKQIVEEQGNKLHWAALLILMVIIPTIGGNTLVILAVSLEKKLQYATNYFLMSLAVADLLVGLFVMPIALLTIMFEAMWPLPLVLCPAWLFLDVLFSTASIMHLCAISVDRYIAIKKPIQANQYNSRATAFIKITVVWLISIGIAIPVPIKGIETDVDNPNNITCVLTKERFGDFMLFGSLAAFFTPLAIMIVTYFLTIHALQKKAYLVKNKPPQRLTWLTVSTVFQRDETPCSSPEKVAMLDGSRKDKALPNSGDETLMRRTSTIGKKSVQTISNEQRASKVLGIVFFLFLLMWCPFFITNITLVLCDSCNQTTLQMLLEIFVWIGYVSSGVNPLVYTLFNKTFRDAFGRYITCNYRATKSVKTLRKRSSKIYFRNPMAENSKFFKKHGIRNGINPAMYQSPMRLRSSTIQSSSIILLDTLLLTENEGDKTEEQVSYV

[24] = molecular target: Leukotriene, Cysteinyl CysLT1 (Homo sapiens, UniProt Q9Y271); experiment: Lead Profiling Screen radioligand binding
Leukotriene, Cysteinyl CysLT1, sequence (Q9Y271 whole entry): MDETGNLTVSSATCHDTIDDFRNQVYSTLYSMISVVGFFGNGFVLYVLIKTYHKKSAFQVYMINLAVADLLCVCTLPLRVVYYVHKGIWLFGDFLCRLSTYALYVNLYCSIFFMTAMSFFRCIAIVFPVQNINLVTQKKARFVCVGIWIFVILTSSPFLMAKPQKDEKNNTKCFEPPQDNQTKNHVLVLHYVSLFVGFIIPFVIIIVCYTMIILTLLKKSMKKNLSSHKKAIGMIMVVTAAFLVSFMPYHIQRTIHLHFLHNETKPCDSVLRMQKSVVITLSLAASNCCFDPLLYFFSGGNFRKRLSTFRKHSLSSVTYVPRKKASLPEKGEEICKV

[25] = molecular target: Epidermal Growth Factor (EGF) (Homo sapiens, UniProt P00533); experiment: Lead Profiling Screen radioligand binding
Epidermal Growth Factor (EGF), sequence (P00533 25-1210): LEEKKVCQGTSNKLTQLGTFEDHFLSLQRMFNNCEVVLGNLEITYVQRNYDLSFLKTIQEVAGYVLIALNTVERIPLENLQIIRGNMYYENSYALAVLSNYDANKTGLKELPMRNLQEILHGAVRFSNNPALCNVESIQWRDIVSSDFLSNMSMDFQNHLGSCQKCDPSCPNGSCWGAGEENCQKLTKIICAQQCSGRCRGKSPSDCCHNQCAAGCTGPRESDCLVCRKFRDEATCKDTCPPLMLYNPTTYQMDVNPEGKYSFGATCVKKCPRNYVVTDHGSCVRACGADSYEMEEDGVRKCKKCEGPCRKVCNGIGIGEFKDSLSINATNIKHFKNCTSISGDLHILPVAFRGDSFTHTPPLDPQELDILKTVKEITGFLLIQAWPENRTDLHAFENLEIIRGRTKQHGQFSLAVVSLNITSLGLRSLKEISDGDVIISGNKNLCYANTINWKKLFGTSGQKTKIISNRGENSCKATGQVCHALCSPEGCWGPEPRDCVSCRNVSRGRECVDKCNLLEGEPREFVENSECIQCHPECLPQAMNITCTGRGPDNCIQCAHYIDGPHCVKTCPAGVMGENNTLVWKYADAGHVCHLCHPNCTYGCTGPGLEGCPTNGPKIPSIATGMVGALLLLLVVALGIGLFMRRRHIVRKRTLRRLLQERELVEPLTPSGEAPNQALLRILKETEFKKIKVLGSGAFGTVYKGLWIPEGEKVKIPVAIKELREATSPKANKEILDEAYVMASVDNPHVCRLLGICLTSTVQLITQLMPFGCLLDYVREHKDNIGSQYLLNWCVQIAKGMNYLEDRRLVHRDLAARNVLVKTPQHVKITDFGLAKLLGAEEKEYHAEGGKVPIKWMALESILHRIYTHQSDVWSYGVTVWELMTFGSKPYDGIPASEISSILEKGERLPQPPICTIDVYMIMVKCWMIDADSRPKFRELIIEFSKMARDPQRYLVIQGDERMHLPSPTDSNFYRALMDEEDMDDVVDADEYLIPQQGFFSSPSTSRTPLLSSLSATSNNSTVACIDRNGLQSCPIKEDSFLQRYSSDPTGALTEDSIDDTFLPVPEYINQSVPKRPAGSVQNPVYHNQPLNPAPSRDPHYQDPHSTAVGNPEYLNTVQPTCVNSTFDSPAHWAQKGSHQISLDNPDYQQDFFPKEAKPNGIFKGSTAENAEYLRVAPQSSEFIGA

[26] = system: Phorbol Ester; experiment: Lead Profiling Screen radioligand binding; conditions: 10 μM ML352
[27] = molecular target: T2, WT hCHT (Homo sapiens, UniProt Q9GZV3); experiment: cell-surface biotinylation, CHT surface expression in WT hCHT HEK 293 cells; assay type: cell-based; conditions: 5 μM, 15 min incubation
T2 sequence (Q9GZV3 1-580): T1 sequence (Q9GZV3 1-580)

[28] = molecular target: Adrenergic α1D (Homo sapiens, UniProt P25100); experiment: Lead Profiling Screen radioligand binding
Adrenergic α1D, sequence (P25100 whole entry): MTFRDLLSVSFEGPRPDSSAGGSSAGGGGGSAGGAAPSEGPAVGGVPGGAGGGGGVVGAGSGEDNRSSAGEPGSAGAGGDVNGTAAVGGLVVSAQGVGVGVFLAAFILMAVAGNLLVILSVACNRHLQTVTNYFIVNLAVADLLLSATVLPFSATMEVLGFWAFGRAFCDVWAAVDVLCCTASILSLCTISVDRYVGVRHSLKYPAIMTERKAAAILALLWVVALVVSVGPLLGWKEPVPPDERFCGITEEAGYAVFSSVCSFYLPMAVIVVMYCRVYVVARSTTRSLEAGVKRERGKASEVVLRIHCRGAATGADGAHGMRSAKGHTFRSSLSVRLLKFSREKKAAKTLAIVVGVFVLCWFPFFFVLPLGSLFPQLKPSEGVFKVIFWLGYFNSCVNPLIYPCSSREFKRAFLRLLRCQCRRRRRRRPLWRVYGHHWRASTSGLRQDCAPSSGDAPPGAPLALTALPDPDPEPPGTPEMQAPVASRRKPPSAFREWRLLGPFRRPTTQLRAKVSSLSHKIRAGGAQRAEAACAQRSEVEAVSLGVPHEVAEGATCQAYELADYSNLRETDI

[29] = system: GABAA, Flunitrazepam, Central; experiment: Lead Profiling Screen radioligand binding; conditions: 10 μM ML352
[30] = molecular target: dopamine transporter (DAT) (Homo sapiens, UniProt Q01959); experiment: [3H]DA uptake in HEK293 hDAT cells; assay type: cell-based; conditions: transfected HEK 293 cells
[31] = molecular target: norepinephrine transporter (NET) (Homo sapiens, UniProt P23975); experiment: [3H]NE uptake in HEK293 hNET cells; assay type: cell-based; conditions: transfected HEK 293 cells
[32] = molecular target: AChE (Mus musculus, UniProt P21836); experiment: AChE activity in mouse forebrain extracts; assay type: biochemical; conditions: concentrations well above the CHT Ki
AChE, sequence (P21836 32-614): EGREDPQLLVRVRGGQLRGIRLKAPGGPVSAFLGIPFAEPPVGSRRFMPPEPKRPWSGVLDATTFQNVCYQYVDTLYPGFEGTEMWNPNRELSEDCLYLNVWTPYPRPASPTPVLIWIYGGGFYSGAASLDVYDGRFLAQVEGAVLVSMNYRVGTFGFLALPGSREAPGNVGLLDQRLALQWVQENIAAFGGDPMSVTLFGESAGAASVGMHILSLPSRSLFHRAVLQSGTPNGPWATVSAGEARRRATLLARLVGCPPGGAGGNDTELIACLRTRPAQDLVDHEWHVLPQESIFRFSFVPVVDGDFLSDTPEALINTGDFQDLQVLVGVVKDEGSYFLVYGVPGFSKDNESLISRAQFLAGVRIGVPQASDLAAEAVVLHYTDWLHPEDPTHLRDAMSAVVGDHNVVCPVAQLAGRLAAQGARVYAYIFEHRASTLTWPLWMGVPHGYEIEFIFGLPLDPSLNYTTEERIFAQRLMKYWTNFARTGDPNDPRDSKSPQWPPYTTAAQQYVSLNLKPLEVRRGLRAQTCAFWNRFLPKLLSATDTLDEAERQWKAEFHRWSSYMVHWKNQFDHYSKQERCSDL

[33] = system: Glutamate, NMDA, Agonism; experiment: Lead Profiling Screen radioligand binding; conditions: 10 μM ML352
[34] = molecular target: Estrogen Erα (Homo sapiens, UniProt P03372); experiment: Lead Profiling Screen radioligand binding

Cannabinoid CB1, sequence (P21554 whole entry): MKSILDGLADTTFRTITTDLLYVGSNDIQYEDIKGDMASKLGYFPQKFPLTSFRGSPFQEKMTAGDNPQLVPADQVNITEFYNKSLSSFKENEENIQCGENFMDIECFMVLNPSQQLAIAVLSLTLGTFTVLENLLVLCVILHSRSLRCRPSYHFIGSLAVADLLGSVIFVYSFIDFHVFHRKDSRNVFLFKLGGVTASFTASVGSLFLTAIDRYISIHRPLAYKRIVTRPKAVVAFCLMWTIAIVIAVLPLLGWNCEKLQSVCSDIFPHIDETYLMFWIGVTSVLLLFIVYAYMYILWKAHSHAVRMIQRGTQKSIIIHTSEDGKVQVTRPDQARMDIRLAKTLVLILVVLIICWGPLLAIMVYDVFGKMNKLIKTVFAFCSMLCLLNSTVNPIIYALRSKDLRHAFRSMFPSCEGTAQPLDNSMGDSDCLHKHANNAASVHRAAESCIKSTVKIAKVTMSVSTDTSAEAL

Work on `COc1ccc(C(=O)NCc2cc(C(C)C)no2)cc1OC1CCN(C)CC1` [ML352, N-((3-isopropylisoxazol-5-yl)methyl)-4-methoxy-3-((1-methylpiperidin-4-yl)oxy)benzamide] yielded an inhibition at 10 µM [1] of 7%, an inhibition at 10 µM [2] of 4% and an inhibition at 10 µM [3] of 7%. For the same molecule, the IC50 [4] was over 30 µM, the “inhibition of ChAT activity” value [5] was “no ability; also recorded: lacks activity; also recorded: no inhibition” and the “[3H]HC-3 binding Bmax” value ([6]; 200 nM ML352) was 80.3 ± 3.8%. For the same molecule, the “[3H]HC-3 binding Bmax” value ([6]; 800 nM ML352) was 48.9 ± 4.1%, the “mode of inhibition of [3H]HC-3 binding” value ([6]; transfected cell membranes, 200 and 800 nM ML352) was “noncompetitive inhibition” and the IC50 [7] was over 30 µM. The inhibition at 10 µM [8] was 0%, the inhibition at 10 µM [9] was 5% and the “inhibitory activity at SERT” value [10] was “lack of inhibitory activity”. The “% inhibition” value [11] was “–5%”, the inhibition at 10 µM [12] was -2% and the inhibition at 10 µM [13] was 2%. The inhibition at 10 µM [14] was 7%, the “% inhibition” value [15] was 1% and the inhibition at 10 µM [16] was -1%. The “effect on [3H]choline accumulation in nontransfected HEK 293 cells” value [17] was under 20%, the “% inhibition” value [18] was 6% and the “% inhibition” value [19] was 16%. The “inhibition of SERT” value [20] was “fails to inhibit”, the inhibition at 10 µM [21] was -2% and the inhibition at 10 µM [22] was -1%. For the same molecule, the inhibition at 10 µM [23] was -7%, the inhibition at 10 µM [24] was -3% and the inhibition at 10 µM [25] was 5%. The “% inhibition” value [26] was 5%, the “increase in steady-state hCHT surface expression” value [27] was 43.4 ± 4.7 % of control and the inhibition at 10 µM [28] was 24%. For the same molecule, the “% inhibition” value [29] was 6%, the “inhibitory activity at DAT” value [30] was “lack of inhibitory activity” and the “inhibitory activity at NET” value [31] was “lack of inhibitory activity”. For the same molecule, the “inhibition of AChE” value [32] was “no ability; also recorded: lacks activity; also recorded: no inhibition”, the “% inhibition” value [33] was 1% and the inhibition at 10 µM [34] was 4%.
